# Results reported in article PMC2800315 (Japanese Journal of Clinical Oncology, 2009).
# Experiment: Safety and tolerability, adverse events
# Assay type: in vivo, Japanese patients
# Outline: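 Open-label 3+3 dose escalation with daily oral dosing up to 10 mg/day in 28-day cycles. Adverse events monitored throughout and graded by NCI CTCAE v3.0, recorded until 28 days after stopping. DLT: grade ≥3 haematologic or non-haematologic event, or grade ≥3 lab abnormality, within the first 4 weeks and suspected drug-related. Antiemetic and anti-hyperlipidaemia therapy allowed.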
# [1] = 2.5 mg/day (n = 3), G1/2, all courses
# [2] = 2.5 mg/day (n = 3), G3/4, all courses
# [3] = 5 mg/day (n = 3), G1/2, all courses
# [4] = 5 mg/day (n = 3), G3/4, all courses
# [5] = 10 mg/day (n = 3), G1/2, all courses
# [6] = 10 mg/day (n = 3), G3/4, all courses
# [7] = Total, all doses and grades, all courses
# [8] = one patient with esophageal carcinoma, 10 mg/day, day 58
compound,measurement,setting,value
"CO[C@H]1C[C@@H]2CC[C@@H](C)[C@@](O)(O2)C(=O)C(=O)N2CCCC[C@H]2C(=O)O[C@H]([C@H](C)C[C@@H]2CC[C@@H](OCCO)[C@H](OC)C2)CC(=O)[C@H](C)/C=C(\C)[C@@H](O)[C@@H](OC)C(=O)[C@H](C)C[C@H](C)/C=C/C=C/C=C/1C [RAD001, everolimus]",Number of patients with adverse event: Anemia,[1],0
same,Number of patients with adverse event: Anorexia,[1],1
same,Number of patients with adverse event: Diarrhea,[1],0
same,Number of patients with adverse event: Elevated ALT or AST,[1],2
same,Number of patients with adverse event: Fatigue,[1],0
same,Number of patients with adverse event: Glucose tolerance impaired,[1],0
same,Number of patients with adverse event: Hemorrhage,[1],0
same,Number of patients with adverse event: Hyperglycemia,[1],0
same,Number of patients with adverse event: Hypertension,[1],1
same,Number of patients with adverse event: Leukopenia,[1],1
same,Number of patients with adverse event: Mucosal inflammation,[1],0
same,Number of patients with adverse event: Nausea,[1],1
same,Number of patients with adverse event: Neutropenia,[1],1
same,Number of patients with adverse event: Pneumonitis,[1],0
same,Number of patients with adverse event: Rash,[1],0
same,Number of patients with adverse event: Stomatitis,[1],1
same,Number of patients with adverse event: Thrombocytopenia,[1],0
same,Number of patients with adverse event: Weight decreased,[1],1
same,Number of patients with adverse event: Anemia,[2],0
same,Number of patients with adverse event: Anorexia,[2],0
same,Number of patients with adverse event: Diarrhea,[2],0
same,Number of patients with adverse event: Elevated ALT or AST,[2],0
same,Number of patients with adverse event: Fatigue,[2],0
same,Number of patients with adverse event: Glucose tolerance impaired,[2],0
same,Number of patients with adverse event: Hemorrhage,[2],0
same,Number of patients with adverse event: Hyperglycemia,[2],0
same,Number of patients with adverse event: Hypertension,[2],0
same,Number of patients with adverse event: Leukopenia,[2],0
same,Number of patients with adverse event: Mucosal inflammation,[2],0
same,Number of patients with adverse event: Nausea,[2],0
same,Number of patients with adverse event: Neutropenia,[2],0
same,Number of patients with adverse event: Pneumonitis,[2],0
same,Number of patients with adverse event: Rash,[2],0
same,Number of patients with adverse event: Stomatitis,[2],0
same,Number of patients with adverse event: Thrombocytopenia,[2],0
same,Number of patients with adverse event: Weight decreased,[2],0
same,Number of patients with adverse event: Anemia,[3],0
same,Number of patients with adverse event: Anorexia,[3],2
same,Number of patients with adverse event: Diarrhea,[3],2
same,Number of patients with adverse event: Elevated ALT or AST,[3],0
same,Number of patients with adverse event: Fatigue,[3],1
same,Number of patients with adverse event: Glucose tolerance impaired,[3],1
same,Number of patients with adverse event: Hemorrhage,[3],0
same,Number of patients with adverse event: Hyperglycemia,[3],0
same,Number of patients with adverse event: Hypertension,[3],0
same,Number of patients with adverse event: Leukopenia,[3],2
same,Number of patients with adverse event: Mucosal inflammation,[3],0
same,Number of patients with adverse event: Nausea,[3],0
same,Number of patients with adverse event: Neutropenia,[3],0
same,Number of patients with adverse event: Pneumonitis,[3],1
same,Number of patients with adverse event: Rash,[3],1
same,Number of patients with adverse event: Stomatitis,[3],0
same,Number of patients with adverse event: Thrombocytopenia,[3],2
same,Number of patients with adverse event: Weight decreased,[3],0
same,Number of patients with adverse event: Anemia,[4],0
same,Number of patients with adverse event: Anorexia,[4],0
same,Number of patients with adverse event: Diarrhea,[4],0
same,Number of patients with adverse event: Elevated ALT or AST,[4],0
same,Number of patients with adverse event: Fatigue,[4],0
same,Number of patients with adverse event: Glucose tolerance impaired,[4],0
same,Number of patients with adverse event: Hemorrhage,[4],0
same,Number of patients with adverse event: Hyperglycemia,[4],0
same,Number of patients with adverse event: Hypertension,[4],0
same,Number of patients with adverse event: Leukopenia,[4],0
same,Number of patients with adverse event: Mucosal inflammation,[4],0
same,Number of patients with adverse event: Nausea,[4],0
same,Number of patients with adverse event: Neutropenia,[4],0
same,Number of patients with adverse event: Pneumonitis,[4],0
same,Number of patients with adverse event: Rash,[4],0
same,Number of patients with adverse event: Stomatitis,[4],0
same,Number of patients with adverse event: Thrombocytopenia,[4],0
same,Number of patients with adverse event: Weight decreased,[4],0
same,Number of patients with adverse event: Anemia,[5],1
same,Number of patients with adverse event: Anorexia,[5],1
same,Number of patients with adverse event: Diarrhea,[5],0
same,Number of patients with adverse event: Elevated ALT or AST,[5],0
same,Number of patients with adverse event: Fatigue,[5],0
same,Number of patients with adverse event: Glucose tolerance impaired,[5],0
same,Number of patients with adverse event: Hemorrhage,[5],0
same,Number of patients with adverse event: Hyperglycemia,[5],0
same,Number of patients with adverse event: Hypertension,[5],0
same,Number of patients with adverse event: Leukopenia,[5],0
same,Number of patients with adverse event: Mucosal inflammation,[5],2
same,Number of patients with adverse event: Nausea,[5],1
same,Number of patients with adverse event: Neutropenia,[5],0
same,Number of patients with adverse event: Pneumonitis,[5],0
same,Number of patients with adverse event: Rash,[5],3
same,Number of patients with adverse event: Stomatitis,[5],0
same,Number of patients with adverse event: Thrombocytopenia,[5],3
same,Number of patients with adverse event: Weight decreased,[5],1
same,Number of patients with adverse event: Anemia,[6],0
same,Number of patients with adverse event: Anorexia,[6],0
same,Number of patients with adverse event: Diarrhea,[6],0
same,Number of patients with adverse event: Elevated ALT or AST,[6],0
same,Number of patients with adverse event: Fatigue,[6],1
same,Number of patients with adverse event: Glucose tolerance impaired,[6],0
same,Number of patients with adverse event: Hemorrhage,[6],1
same,Number of patients with adverse event: Hyperglycemia,[6],1
same,Number of patients with adverse event: Hypertension,[6],0
same,Number of patients with adverse event: Leukopenia,[6],0
same,Number of patients with adverse event: Mucosal inflammation,[6],0
same,Number of patients with adverse event: Nausea,[6],0
same,Number of patients with adverse event: Neutropenia,[6],0
same,Number of patients with adverse event: Pneumonitis,[6],0
same,Number of patients with adverse event: Rash,[6],0
same,Number of patients with adverse event: Stomatitis,[6],1
same,Number of patients with adverse event: Thrombocytopenia,[6],0
same,Number of patients with adverse event: Weight decreased,[6],0
same,Dosage recommended for further development,Japanese patients with advanced solid malignancies,10 mg/day
same,Number of patients with adverse event: Anemia,[7],1
same,Number of patients with adverse event: Anorexia,[7],4
same,Number of patients with adverse event: Diarrhea,[7],2
same,Number of patients with adverse event: Elevated ALT or AST,[7],2
same,Number of patients with adverse event: Fatigue,[7],2
same,Number of patients with adverse event: Glucose tolerance impaired,[7],1
same,Number of patients with adverse event: Hemorrhage,[7],1
same,Number of patients with adverse event: Hyperglycemia,[7],1
same,Number of patients with adverse event: Hypertension,[7],1
same,Number of patients with adverse event: Leukopenia,[7],3
same,Number of patients with adverse event: Mucosal inflammation,[7],2
same,Number of patients with adverse event: Nausea,[7],2
same,Number of patients with adverse event: Neutropenia,[7],1
same,Number of patients with adverse event: Pneumonitis,[7],1
same,Number of patients with adverse event: Rash,[7],4
same,Number of patients with adverse event: Stomatitis,[7],2
same,Number of patients with adverse event: Thrombocytopenia,[7],5
same,Number of patients with adverse event: Weight decreased,[7],2
same,Hyperlipidemia,all cohorts,not observed
same,Dose-limiting toxicities (DLTs),"first cycle of treatment (28 days), 2.5, 5.0 or 10.0 mg/day",not observed
same,"Pneumonitis, grade","one patient with colon cancer, 5 mg/day, after 142 days of therapy",grade 2
same,"Hyperglycemia, grade","one patient with colorectal cancer, 10 mg/day, day 98",Grade 3
same,"Fatigue, grade",[8],Grade 3
same,"Stomatitis, grade",[8],Grade 3
same,"Anorexia, all grades, patients","overall, nine patients",44%
same,"Leukopenia, all grades, patients","overall, nine patients",33%
same,"Rash, all grades, patients","overall, nine patients",44%
same,"Thrombocytopenia, all grades, patients","overall, nine patients",56%
